Laboratory results as given in PubChem BioAssay AID652185 (Vanderbilt Specialized Chemistry Center, 2013).
The source made the active and inactive calls. The rule behind the calls is not given here.

Biological target: Metabotropic glutamate receptor 2 (Rattus norvegicus) (UniProt P31421)
Experiment: mGlu2 glutamate EC50 shift by compounds – cell-based, HEK293A, Galpha15, calcium mobilization, selectivity assay for mGlu5 silent allosteric modulators, profiling panel (AID 652185)
Conditions: HEK293A rmGlu2+Galpha15, Fluo4 calcium mobilization, glutamate CRC
Procedure, shortened: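 material = rat mGlu2 plus Galpha15 in HEK293A cells | medium = HEPES-buffered HBSS with probenecid, pH 7.4 | technique = Fluo4-AM (1 µM) calcium-dependent fluorescence | also added = glutamate, 10 nM–1 mM, 9 concentrations | doses = single compound dose of 10 µM, 1% DMSO final | incubation = 60 min 37 °C dye load, compound 60 s pre-glutamate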

Sequence of Metabotropic glutamate receptor 2 (Rattus norvegicus) (P31421 whole entry, looked up): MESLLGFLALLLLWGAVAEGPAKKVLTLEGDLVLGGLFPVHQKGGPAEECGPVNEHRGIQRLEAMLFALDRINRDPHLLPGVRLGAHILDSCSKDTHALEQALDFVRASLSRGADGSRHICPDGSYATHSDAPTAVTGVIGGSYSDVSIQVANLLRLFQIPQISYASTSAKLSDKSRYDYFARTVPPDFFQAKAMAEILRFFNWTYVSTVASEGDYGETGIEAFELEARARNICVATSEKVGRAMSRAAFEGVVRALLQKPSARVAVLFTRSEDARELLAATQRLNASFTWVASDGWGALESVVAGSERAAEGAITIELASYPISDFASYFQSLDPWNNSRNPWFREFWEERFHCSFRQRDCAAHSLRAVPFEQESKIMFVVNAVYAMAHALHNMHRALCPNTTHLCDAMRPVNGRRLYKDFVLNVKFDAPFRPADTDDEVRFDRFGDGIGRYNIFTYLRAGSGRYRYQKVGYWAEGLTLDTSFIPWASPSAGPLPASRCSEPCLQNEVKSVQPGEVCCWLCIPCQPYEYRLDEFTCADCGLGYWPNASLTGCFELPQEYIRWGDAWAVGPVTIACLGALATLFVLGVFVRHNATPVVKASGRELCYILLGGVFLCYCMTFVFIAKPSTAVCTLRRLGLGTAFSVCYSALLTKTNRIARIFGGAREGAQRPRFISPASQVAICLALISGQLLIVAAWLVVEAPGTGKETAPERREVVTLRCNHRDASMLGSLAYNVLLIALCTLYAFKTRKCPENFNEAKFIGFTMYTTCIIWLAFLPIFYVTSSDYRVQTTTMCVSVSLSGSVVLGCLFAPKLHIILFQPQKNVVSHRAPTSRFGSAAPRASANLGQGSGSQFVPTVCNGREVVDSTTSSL

glutamate EC50 in presence of 10 uM compound (no shift = inactive): inactive
SMILES: O=C(c1ccc(C#Cc2cccc(F)c2)cn1)N1CC2CC2C1 (stereo unspecified)
